In PMC6839450 (ACS chemical biology, 2015):

What was measured:
Experiment in all cases: Cell viability
Settings in all cases: Ac-peptide, up to 20 μM, 24 h, CellTiter-Glo
[1] = tested on: Bax−/−Bak−/− (DKO) MEFs; type: cell-based, mouse
Method in brief: (§1)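 Cells in OptiMEM with penicillin/streptomycin: MEFs (wild-type or Bax−/−Bak−/−) at 2.5 × 10^3 per well, adhered overnight and washed; OCI-AML3 at 1 × 10^4 per well. Serial dilutions of peptide from a 10 mM DMSO stock, or vehicle, were applied for 2 h at 37 °C serum-free, then FBS was added to 10%. CellTiter-Glo luminescence was read 24 h post-treatment.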

[2] = tested on: wild-type MEFs; type: cell-based, mouse
Method in brief: as §1

[3] = tested on: OCI-AML3 cells; type: cell-based
Method in brief: as §1

BIM BH3_2: unmodified BIM BH3 domain peptide, amino acids 145–164; N-terminal cap depends on the assay
no effect: Effect on viability of Bax−/−Bak−/− (DKO) MEFs (in words) [1] | Effect on viability of wild-type MEFs (in words) [2] | Effect on viability of OCI-AML3 cells (in words) [3]
